Each compound was assayed against T1, OR1G1 (Homo sapiens) (UniProt P47890). Settings: stereoisomer not certain.
T1 sequence (whole entry): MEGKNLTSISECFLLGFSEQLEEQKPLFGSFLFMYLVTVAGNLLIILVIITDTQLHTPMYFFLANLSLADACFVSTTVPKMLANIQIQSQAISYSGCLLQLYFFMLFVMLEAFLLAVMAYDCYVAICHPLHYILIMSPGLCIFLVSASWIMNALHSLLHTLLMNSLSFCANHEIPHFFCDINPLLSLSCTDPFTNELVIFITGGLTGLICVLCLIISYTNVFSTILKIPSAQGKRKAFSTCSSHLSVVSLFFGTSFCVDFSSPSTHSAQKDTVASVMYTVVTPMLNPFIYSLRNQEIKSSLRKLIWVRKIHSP
Method in brief: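 Each entry records the cell line, G-protein, co-transfected protein and tags used. Methods varied with the source, often transient luciferase assays in mammalian cell lines. A receptor–molecule pair is called responsive (active) if the original authors judged its signal statistically different from baseline and non-responsive (inactive) otherwise.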

| Compound | odorant receptor agonist call |
| --- | --- |
| CCCCCCCCCCO | active |
| CC1=CCC2CC1C2(C)C (centres undefined) | inactive |
| CCCCCCC(=O)CC | active |
| CCCCCCC(C)=O | inactive |
| c1ccc2scnc2c1 | active |
| CC12CCC(CC1=O)C2(C)C (centres undefined) | active |
| CCOC(=O)C(C)C | inactive |
| CCCCCCCC(C)O (centres undefined) | active |
| CC(=O)C=CC1=C(C)CCCC1(C)C | inactive |
| C=CCOC(=O)COCCC(C)C | inactive |
| O=c1ccc2ccccc2o1 | active |
| CC(=O)CCC=C(C)C | inactive |
| CCCC(=O)OCC | active |
| CCCCCCCC(=O)OC | active |
| C=CC(C)(O)CCC=C(C)CCC=C(C)C (centres undefined) | inactive |
| CCCCCCCCCCCC(=O)O | inactive |
| CCCCCCCCCCCCO | active |

| Compound | odorant receptor agonist call |
| --- | --- |
| CCCCCCCCC(OC(C)=O)OC(C)=O | active |
| CC(CC=O)c1ccc(C(C)(C)C)cc1 (centres undefined) | inactive |
| CCCCCCC(=O)OC | inactive |
| CCCCCCCO | active |
| CCCCCCCCC(C)=O | inactive |
| OCc1ccccc1 | active |
| CC(=O)OCc1ccccc1 | inactive |
| CCCCCC(=O)OC | inactive |
| CCC(=O)C=CC1C(C)=CCCC1(C)C (centres undefined) | inactive |
| COC1CC2CC1C1CC(C=O)CC21 (centres undefined) | inactive |
| CC(C)=CCCC(C)CC=O (centres undefined) | active |
| CC(C)CCCC(C)(C)O | inactive |
| CC=CC(=O)C1C(C)=CCCC1(C)C (centres undefined) | inactive |
| CC(C)=CCCC(C)=CCO | active |
| CC(C)=CCCC(C)=CC#N | inactive |
| CCCCOC(=O)CCC | inactive |
| CC1CCC(C(C)C)C(=O)C1 (centres undefined) | inactive |
